From ChEMBL document CHEMBL5338825, “Structure-Based Discovery of Inhibitors of the SARS-CoV-2 Nsp14 N7-Methyltransferase” (J Med Chem, 2023)
pIC50: −log10 of the molar value. Calls of active or inactive are those of the source. The rule behind the calls is not given here.

Key:
[1] = biological target: Replicase polyprotein 1ab (Severe acute respiratory syndrome coronavirus 2) (UniProt P0DTD1); test: Non-covalent inhibition of N-terminal 6His/SUMO-tagged SARS-CoV-2 NSP14 expressed in Escherichia coli Rosetta 2 (DE3) PlysS cells using 5'GpppACCCCCCCCC-Biotin 3' and 3H-SAM as substrates incubated for 30 mins by TopCount scintillation proximity assay
Summary of the method: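 Radiometric N7-MTase assay tracking [3H]-methyl transfer from SAM onto the cap of […] RNA, run with 0.01% v/v Triton X-100. Concentration–response in triplicate to give IC50.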

[2] = biological target: Protein arginine N-methyltransferase 3 (Homo sapiens, UniProt O60678); test: Inhibition of human PRMT3 using biotin-tagged Histone H4 and 3H-SAM as substrate at 10 uM incubated for 1 hrs by TopCount scintillation proximity assay relative to control
Summary of the method: (§1)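 Human methyltransferase panel, radiometric assays. Each compound tested at a single 10 μM concentration in triplicate. Enzymes inhibited by more than 50% were taken on to concentration–response.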

[3] = biological target: Histone-lysine N-methyltransferase SETD2 (Homo sapiens) (UniProt Q9BYW2); test: Inhibition of human SETD2 using biotin-tagged Histone H3 and 3H-SAM as substrate at 10 uM incubated for 1 hrs by TopCount scintillation proximity assay relative to control
Summary of the method: (§2)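 Selectivity panel against human SAM-dependent methyltransferases, radiometric format. Single test concentration of 10 μM, triplicate, read as percent inhibition.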

[4] = biological target: Histone-lysine N-methyltransferase EHMT2 (Homo sapiens) (UniProt Q96KQ7); test: Inhibition of human G9a using biotin-tagged Histone H3 and 3H-SAM as substrate at 10 uM incubated for 1 hrs by TopCount scintillation proximity assay relative to control; summary of the method: as §1
Histone-lysine N-methyltransferase EHMT2 (Homo sapiens), sequence (Q96KQ7 whole entry): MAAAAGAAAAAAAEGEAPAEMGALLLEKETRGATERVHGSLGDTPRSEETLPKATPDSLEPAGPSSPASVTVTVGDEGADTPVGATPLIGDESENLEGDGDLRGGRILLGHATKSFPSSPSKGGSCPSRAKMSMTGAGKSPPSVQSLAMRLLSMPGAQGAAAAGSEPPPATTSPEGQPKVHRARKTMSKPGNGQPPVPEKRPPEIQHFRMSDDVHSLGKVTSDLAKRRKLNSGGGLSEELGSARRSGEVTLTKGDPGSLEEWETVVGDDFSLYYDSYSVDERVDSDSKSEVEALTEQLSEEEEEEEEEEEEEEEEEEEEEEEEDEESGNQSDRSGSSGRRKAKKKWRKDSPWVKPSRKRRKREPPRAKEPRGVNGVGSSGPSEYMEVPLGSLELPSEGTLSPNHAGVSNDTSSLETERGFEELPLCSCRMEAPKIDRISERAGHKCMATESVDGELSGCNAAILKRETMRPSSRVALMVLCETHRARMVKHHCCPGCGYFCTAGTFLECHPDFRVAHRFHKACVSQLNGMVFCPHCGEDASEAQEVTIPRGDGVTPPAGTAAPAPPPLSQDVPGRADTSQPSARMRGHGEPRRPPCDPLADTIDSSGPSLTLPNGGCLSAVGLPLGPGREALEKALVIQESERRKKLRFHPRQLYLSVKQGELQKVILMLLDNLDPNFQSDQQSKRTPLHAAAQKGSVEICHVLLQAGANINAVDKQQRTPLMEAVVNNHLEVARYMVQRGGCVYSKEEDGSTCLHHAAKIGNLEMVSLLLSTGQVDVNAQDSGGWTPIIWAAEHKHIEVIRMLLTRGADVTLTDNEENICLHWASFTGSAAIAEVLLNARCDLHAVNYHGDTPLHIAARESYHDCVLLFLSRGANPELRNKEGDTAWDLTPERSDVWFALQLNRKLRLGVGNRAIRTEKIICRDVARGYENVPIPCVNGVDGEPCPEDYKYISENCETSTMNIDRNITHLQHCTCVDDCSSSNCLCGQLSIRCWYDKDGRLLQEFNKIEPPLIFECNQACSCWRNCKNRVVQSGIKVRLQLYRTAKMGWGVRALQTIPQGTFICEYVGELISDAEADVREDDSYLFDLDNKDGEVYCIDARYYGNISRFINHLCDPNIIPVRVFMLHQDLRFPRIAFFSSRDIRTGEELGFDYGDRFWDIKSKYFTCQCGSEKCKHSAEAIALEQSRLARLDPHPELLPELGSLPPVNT

[5] = biological target: Replicase polyprotein 1ab (Severe acute respiratory syndrome coronavirus 2, UniProt P0DTD1); test: Inhibition of N-terminal 6His/SUMO-tagged SARS-CoV-2 NSP14 expressed in Escherichia coli Rosetta 2 (DE3) PlysS cells using 5'GpppACCCCCCCCC-Biotin 3' and 3H-SAM as substrates incubated for 30 mins by TopCount scintillation proximity assay
[6] = Aggregation property of the compound in KPi buffer at pH 7.0 assessed as formation of colloid-like particles by dynamic light scattering analysis; type: physicochemical
Summary of the method: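 Compounds diluted as 8-point half-log series in filtered 50 mM KPi, pH 7.0, with 1% v/v DMSO final. Particles detected by dynamic light scattering, triplicate at each concentration. CAC taken as the intersection of separate nonlinear fits to aggregating (>10^6 scattering intensity) and non-aggregating data.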

[7] = biological target: Histone-arginine methyltransferase CARM1 (Homo sapiens) (UniProt Q86X55); test: Inhibition of human PRMT4 using biotin-tagged Histone H3 and 3H-SAM as substrate at 10 uM incubated for 1 hrs by TopCount scintillation proximity assay relative to control; summary of the method: as §1
Histone-arginine methyltransferase CARM1 (Homo sapiens), sequence (Q86X55 whole entry): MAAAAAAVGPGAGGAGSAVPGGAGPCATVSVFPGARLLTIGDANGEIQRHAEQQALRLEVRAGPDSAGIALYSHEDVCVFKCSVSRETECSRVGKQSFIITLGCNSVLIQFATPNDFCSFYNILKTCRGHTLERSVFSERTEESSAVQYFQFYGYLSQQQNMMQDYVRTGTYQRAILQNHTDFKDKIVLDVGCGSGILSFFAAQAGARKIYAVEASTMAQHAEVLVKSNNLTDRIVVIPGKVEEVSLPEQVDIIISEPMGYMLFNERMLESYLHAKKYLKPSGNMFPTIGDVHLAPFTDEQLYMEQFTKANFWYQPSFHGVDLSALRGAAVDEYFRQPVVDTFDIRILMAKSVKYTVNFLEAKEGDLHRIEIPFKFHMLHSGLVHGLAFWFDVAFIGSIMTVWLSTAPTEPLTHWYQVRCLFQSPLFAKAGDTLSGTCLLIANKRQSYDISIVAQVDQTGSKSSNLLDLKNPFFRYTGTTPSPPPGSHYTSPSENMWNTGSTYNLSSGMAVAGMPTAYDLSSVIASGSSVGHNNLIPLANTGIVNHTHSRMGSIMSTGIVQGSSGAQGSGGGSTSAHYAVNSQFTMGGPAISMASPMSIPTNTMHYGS

[8] = biological target: N-lysine methyltransferase KMT5A (Homo sapiens) (UniProt Q9NQR1); test: Inhibition of human SETD8 using biotin-tagged Histone H4 and 3H-SAM as substrate at 10 uM incubated for 1 hrs by TopCount scintillation proximity assay relative to control; summary of the method: as §2
[9] = biological target: Protein arginine N-methyltransferase 7 (Homo sapiens) (UniProt Q9NVM4); test: Inhibition of human PRMT7 using biotin-tagged Histone H2B and 3H-SAM as substrate at 10 uM incubated for 1 hrs by TopCount scintillation proximity assay relative to control; summary of the method: as §1
[10] = biological target: Protein arginine N-methyltransferase 8 (Homo sapiens) (UniProt Q9NR22); test: Inhibition of human PRMT8 using biotin-tagged Histone H4 and 3H-SAM as substrate at 10 uM incubated for 1 hrs by TopCount scintillation proximity assay relative to control; summary of the method: as §1
[11] = biological target: N-lysine methyltransferase SMYD2 (Homo sapiens) (UniProt Q9NRG4); test: Inhibition of human SMYD2 using biotin-tagged p53 and 3H-SAM as substrate at 10 uM incubated for 1 hrs by TopCount scintillation proximity assay relative to control; summary of the method: as §2
[12] = biological target: Histone-lysine N-methyltransferase KMT5C (Homo sapiens) (UniProt Q86Y97); test: Inhibition of human SUV420H2 using Biotin-tagged H4K20me1 and 3H-SAM as substrate at 10 uM incubated for 1 hrs by TopCount scintillation proximity assay relative to control; summary of the method: as §2
Histone-lysine N-methyltransferase KMT5C (Homo sapiens), sequence (Q86Y97 whole entry, looked up): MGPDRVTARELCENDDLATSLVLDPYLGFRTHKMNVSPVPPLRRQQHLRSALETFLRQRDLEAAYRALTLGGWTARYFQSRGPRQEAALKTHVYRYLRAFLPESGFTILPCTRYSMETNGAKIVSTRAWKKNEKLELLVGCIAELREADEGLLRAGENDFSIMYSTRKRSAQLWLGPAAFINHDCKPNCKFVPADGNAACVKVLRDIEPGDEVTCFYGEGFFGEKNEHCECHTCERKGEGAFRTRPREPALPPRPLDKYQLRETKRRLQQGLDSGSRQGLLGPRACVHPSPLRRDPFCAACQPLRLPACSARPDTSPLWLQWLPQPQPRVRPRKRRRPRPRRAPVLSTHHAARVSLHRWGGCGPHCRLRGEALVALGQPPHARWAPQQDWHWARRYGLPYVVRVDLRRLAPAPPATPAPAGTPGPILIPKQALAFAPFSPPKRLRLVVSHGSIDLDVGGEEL

[13] = biological target: Histone-lysine N-methyltransferase KMT5B (Homo sapiens) (UniProt Q4FZB7); test: Inhibition of human SUV420H1 using Biotin-tagged H4K20me1 and 3H-SAM as substrate at 10 uM incubated for 1 hrs by TopCount scintillation proximity assay relative to control; summary of the method: as §2
[14] = species on record: Homo sapiens; test: Inhibition of human EZH2 using biotin-tagged Histone H3 and 3H-SAM as substrate at 10 uM incubated for 1 hrs by TopCount scintillation proximity assay relative to control; summary of the method: as §1
[15] = biological target: Histone-lysine N-methyltransferase, H3 lysine-36 specific (Homo sapiens) (UniProt Q96L73); test: Inhibition of human NSD1 using chicken nucleosome and 3H-SAM as substrate at 10 uM incubated for 1 hrs by TopCount scintillation proximity assay relative to control; summary of the method: as §1
Histone-lysine N-methyltransferase, H3 lysine-36 specific (Homo sapiens), sequence (Q96L73 whole entry): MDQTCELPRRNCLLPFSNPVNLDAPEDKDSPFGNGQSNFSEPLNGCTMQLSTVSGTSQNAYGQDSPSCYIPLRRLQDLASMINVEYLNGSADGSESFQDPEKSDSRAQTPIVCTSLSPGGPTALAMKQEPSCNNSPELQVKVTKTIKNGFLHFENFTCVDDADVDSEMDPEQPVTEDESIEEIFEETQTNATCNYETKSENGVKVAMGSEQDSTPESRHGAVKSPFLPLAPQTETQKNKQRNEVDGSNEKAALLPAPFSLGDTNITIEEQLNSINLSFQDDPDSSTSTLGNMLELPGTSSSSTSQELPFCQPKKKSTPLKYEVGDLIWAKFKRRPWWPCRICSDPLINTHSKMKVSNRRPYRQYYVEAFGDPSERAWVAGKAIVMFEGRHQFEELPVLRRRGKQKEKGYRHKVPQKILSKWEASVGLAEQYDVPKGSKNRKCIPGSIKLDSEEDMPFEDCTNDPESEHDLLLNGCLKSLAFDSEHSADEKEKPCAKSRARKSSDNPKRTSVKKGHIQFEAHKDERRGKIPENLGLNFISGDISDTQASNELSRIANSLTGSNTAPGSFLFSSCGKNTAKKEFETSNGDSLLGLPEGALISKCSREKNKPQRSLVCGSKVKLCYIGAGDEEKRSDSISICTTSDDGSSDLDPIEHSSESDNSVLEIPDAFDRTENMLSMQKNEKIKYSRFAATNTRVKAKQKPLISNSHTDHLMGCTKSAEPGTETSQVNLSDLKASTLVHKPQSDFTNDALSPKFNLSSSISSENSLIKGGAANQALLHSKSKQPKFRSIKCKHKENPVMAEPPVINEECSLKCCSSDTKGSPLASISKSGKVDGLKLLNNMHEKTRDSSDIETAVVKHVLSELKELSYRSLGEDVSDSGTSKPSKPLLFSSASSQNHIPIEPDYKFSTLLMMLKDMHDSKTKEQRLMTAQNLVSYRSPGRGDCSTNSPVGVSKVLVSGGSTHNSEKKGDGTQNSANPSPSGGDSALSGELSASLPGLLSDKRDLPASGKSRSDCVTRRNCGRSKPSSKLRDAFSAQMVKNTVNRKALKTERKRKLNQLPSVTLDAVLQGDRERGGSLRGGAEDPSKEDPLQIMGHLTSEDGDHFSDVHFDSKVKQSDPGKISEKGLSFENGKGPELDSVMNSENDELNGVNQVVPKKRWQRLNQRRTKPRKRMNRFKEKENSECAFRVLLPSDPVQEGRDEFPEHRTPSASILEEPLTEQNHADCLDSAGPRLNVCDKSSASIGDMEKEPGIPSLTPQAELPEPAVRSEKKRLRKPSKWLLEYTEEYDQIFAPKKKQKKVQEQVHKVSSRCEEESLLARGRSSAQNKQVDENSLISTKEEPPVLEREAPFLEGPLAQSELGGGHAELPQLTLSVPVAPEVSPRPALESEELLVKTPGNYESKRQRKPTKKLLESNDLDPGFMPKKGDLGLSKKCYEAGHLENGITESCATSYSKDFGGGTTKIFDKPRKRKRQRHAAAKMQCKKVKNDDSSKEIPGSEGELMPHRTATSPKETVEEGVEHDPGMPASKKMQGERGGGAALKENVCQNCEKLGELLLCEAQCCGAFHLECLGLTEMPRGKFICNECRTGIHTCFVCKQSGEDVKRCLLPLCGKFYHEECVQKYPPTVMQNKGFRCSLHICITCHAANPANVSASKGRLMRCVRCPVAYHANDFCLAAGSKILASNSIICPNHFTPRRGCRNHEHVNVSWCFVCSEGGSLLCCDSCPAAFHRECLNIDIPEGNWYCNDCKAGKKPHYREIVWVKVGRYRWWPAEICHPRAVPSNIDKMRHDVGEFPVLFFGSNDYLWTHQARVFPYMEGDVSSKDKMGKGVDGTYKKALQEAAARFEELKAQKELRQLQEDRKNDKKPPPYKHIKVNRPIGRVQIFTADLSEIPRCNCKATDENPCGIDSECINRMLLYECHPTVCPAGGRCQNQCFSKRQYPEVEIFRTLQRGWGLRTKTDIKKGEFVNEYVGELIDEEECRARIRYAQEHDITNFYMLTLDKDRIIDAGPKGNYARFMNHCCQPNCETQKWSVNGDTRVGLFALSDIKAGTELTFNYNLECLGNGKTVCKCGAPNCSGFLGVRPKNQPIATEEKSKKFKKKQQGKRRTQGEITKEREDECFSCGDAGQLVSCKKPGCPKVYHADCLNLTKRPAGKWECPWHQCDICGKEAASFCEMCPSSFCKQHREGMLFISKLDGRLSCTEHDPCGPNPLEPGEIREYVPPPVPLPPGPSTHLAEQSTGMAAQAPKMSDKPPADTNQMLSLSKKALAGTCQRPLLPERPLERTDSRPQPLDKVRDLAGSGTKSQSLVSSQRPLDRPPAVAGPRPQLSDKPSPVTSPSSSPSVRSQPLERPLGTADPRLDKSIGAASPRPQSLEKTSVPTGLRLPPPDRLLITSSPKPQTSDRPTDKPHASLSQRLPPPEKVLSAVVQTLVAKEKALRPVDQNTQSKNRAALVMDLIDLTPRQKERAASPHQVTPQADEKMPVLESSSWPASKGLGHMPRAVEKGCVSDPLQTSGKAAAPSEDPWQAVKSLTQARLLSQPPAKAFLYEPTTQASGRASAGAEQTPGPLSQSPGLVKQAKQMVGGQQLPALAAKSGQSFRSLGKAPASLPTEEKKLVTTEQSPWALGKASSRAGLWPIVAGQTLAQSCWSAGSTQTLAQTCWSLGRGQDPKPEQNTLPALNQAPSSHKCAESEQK

Cc1c(C(=O)/C=C/c2ccc(O)c([N+](=O)[O-])c2)c(C#N)c2n1CCC2
inhibition [1]: Active | inhibition [2]: < 50% | inhibition [3]: < 50% | inhibition [4]: < 50% | pIC50 [5]: 4.30 | Activity [6]: Not Active | inhibition [7]: < 50% | inhibition [8]: < 50% | inhibition [9]: < 50% | inhibition [10]: < 50% | inhibition [11]: < 50% | inhibition [12]: < 50% | inhibition [13]: < 50% | inhibition [14]: < 50% | inhibition [15]: < 50%
